Data published in ChEMBL document CHEMBL5046312, “Rational Design of an Orally Active Anticancer Fluoropyrimidine, Pencitabine, a Hybrid of Capecitabine and Gemcitabine” (ACS Med Chem Lett, 2022).

Tests used:
SK-BR-3 [1] = experiment: Induction of DNA damage in human SK-BR-3 cells assessed as increase in tail DNA measured at 3 uM after 72 hrs by neutral comet assay relative to control; assay type: functional; details: in the assay text read “alkaline comet assay” for “neutral comet assay”
How it was run: (§1)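 Comet assay scoring DNA damage as % DNA in tail; cells exposed to 0.5, 1.0 or 2.0 μM etoposide or 1.0, 3.0 or 10 μM test nucleoside; mean of scored comets per sample with SE and 80% confidence interval.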

SK-BR-3 [2] = experiment: Induction of DNA damage in human SK-BR-3 cells assessed as increase in tail DNA measured at 10 uM after 72 hrs by neutral comet assay relative to control; assay type: functional; details: in the assay text read “alkaline comet assay” for “neutral comet assay”; how it was run: as §1
SK-BR-3 [3] = experiment: Induction of DNA damage in human SK-BR-3 cells assessed as increase in tail DNA measured at 1 uM after 72 hrs by neutral comet assay relative to control; assay type: functional; details: in the assay text read “alkaline comet assay” for “neutral comet assay”; how it was run: as §1
HCT-116 [4] = experiment: Antitumor activity against human HCT-116 cells xenografted in athymic nude mouse assessed as tumor growth inhibition at 25 mg/kg, po administered for 26 days relative to control; assay type: functional; details: HCT-116, po, 624 h, time 26 day
How it was run: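 Subcutaneous HCT-116 human colorectal carcinoma xenografts in athymic female nude mice; oral dosing at 25 mg/kg over a 26-day period, with capecitabine given as positive control; tumor growth followed, N = 3, SD shown.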

HCT-116 [5] = experiment: Antiproliferative activity against human HCT-116 cells assessed as reduction in cell viability incubated for 72 hrs by MTT assay; assay type: functional, cell-based; details: HCT-116, 72 h
How it was run: (§2)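 Growth inhibition after 72 h continuous exposure of HCT-116 colorectal carcinoma or KG-1 acute myelogenous leukemia cells; concentration giving 50% inhibition taken from dose–response curves.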

KG-1 = experiment: Antiproliferative activity against human KG-1 cells assessed as reduction in cell viability incubated for 72 hrs by MTT assay; assay type: functional, cell-based; details: KG-1, 72 h; how it was run: as §2
SK-BR-3 [6] = experiment: Induction of DNA damage in human SK-BR-3 cells assessed as increase in tail DNA measured at 0.5 uM after 72 hrs by neutral comet assay relative to control; assay type: functional; details: in the assay text read “alkaline comet assay” for “neutral comet assay”; how it was run: as §1
SK-BR-3 [7] = experiment: Induction of DNA damage in human SK-BR-3 cells assessed as increase in tail DNA measured at 2 uM after 72 hrs by neutral comet assay relative to control; assay type: functional; details: in the assay text read “alkaline comet assay” for “neutral comet assay”; how it was run: as §1

| IC50 (HCT-116 [5]) | Structure (SMILES) | Activity (SK-BR-3 [3]) | IC50 (KG-1) | further results |
| --- | --- | --- | --- | --- |
|  | Nc1nc(=O)n([C@@H]2O[C@H](CO)[C@@H](O)C2(F)F)cc1F | 20.7% |  | Activity (SK-BR-3 [1]): 24.28%; Activity (SK-BR-3 [2]): 26.73% |
| 370 nM | CCCCCOC(=O)Nc1nc(=O)n([C@@H]2O[C@H](CO)[C@@H](O)C2(F)F)cc1F |  | 130 nM | inhibition in vivo at 25 mg/kg (HCT-116 [4]): 40% |
| 34200 nM | CCCCCOC(=O)Nc1nc(=O)n([C@@H]2O[C@H](C)[C@@H](O)[C@H]2O)cc1F [CAPECITABINE] |  | 8900 nM |  |
|  | COc1cc([C@@H]2c3cc4c(cc3[C@@H](O[C@@H]3O[C@@H]5CO[C@@H](C)O[C@H]5[C@H](O)[C@H]3O)[C@H]3COC(=O)[C@H]23)OCO4)cc(OC)c1O [ETOPOSIDE] | 24.98% |  | Activity (SK-BR-3 [6]): 15.87%; Activity (SK-BR-3 [7]): 35.17% |
| 50 nM | Nc1ccn([C@@H]2O[C@H](CO)[C@@H](O)C2(F)F)c(=O)n1 [GEMCITABINE] |  | 18 nM |  |
